Candida biofilm = kills Candida albicans biofilms; C. albicans biofilm + clotrimazole, Alamar Blue; inhibition, % at 6 µM; 0.14% of 85,000 active; AID 834;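 active = inhibition above 20%; inactive = inhibition below 20%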;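 also: preformed 24 hr biofilms exposed to compound for 48 hr; 0% = biofilm without compound and 100% = blank killed by clotrimazole plus chlorhexidine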
PostGolgi ctrl = inhibits growth of the yeast control strain; efflux-deficient yeast background strain, growth absorbance A615, 16 h; inhibition, % at 10 µM; 5% of 98,000 active; AID 738
tolC growth inh = growth inhibitors of E. coli BW25113 tolC mutant | OD615 | growth inhibition, % at 10 µM (by protocol) | 2.2% of 65,000 active | AID 573;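 active = growth inhibition at or above a cutoff equal to the mean over every tested compound plus 3 SD, cut at about 60% in these data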;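 also: growth measured after 20 h incubation at 37 °C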
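Doses: one dose of 10 µM final / Material: E. coli BW25113 ΔtolC::kan, tolC deletion mutant strain / Buffer or medium: LB with kanamycin 50 µg/mL / Evaluation: percent growth inhibition / Detection: optical density read at 615 nm / Incubation: 37 °C, 20 h exposure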
PostGolgi yeast = growth inhibition of a yeast mutant, post-Golgi transport screen; post-Golgi transport phenotypic cell assay; AID 739; 0.9% of 98,000 active; inhibition, % at 10 µM;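 also: yeast cells grown in 1536-well plates; yeast grown about 18 h at 30C before absorbance read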
PTK2B oligo ant = antagonists of human Pyk2 oligomerization | z-score (the deposit names both 25 µM and 10 µM) | AID 1347419 | 0.83% of 99,000 active | Q14289 | Q293 cells, Pyk2 FERM NanoBiT luminescence; active compounds read low;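 active = Z-score of -3 or lower, scaled per plate to the spread of control and sample wells; inactive = z-score above -3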;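 also: negative z-score means lost luminescence so less FERM oligomerization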
Target sequence (Q14289 whole entry, looked up): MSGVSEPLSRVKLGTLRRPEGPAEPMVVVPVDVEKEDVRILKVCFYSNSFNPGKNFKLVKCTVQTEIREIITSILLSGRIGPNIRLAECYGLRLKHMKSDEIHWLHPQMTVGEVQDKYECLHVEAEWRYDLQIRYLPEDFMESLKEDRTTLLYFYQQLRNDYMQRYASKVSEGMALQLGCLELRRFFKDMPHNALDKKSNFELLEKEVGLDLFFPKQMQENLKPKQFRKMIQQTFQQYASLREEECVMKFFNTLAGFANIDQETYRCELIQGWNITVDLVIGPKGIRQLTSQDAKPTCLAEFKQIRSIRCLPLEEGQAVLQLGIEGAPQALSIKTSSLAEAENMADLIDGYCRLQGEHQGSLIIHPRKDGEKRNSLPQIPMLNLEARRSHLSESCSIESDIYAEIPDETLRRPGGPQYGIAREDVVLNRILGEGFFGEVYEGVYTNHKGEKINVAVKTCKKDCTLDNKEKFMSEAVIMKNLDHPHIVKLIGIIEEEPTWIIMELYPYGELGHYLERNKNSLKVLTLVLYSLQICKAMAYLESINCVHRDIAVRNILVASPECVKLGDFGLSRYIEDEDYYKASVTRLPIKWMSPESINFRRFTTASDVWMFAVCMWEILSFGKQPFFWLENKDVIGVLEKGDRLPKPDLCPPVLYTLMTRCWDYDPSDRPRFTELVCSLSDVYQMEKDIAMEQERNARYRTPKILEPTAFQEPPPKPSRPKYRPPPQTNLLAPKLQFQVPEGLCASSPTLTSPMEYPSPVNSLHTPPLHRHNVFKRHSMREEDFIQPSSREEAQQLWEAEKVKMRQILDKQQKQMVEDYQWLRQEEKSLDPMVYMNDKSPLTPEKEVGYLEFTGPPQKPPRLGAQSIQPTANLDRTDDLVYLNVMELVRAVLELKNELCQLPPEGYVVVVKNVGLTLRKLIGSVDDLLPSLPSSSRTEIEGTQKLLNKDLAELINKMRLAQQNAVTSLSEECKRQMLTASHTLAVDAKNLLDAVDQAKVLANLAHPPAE
E coli WT exp = blocks growth of wild type E. coli BW25113. OD600 absorbance. growth inhibition, % at 100 µM. 0.15% of 98,000 active. AID 710;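 active = growth inhibition above about 50% at one test dose, limit read from the data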;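 also: growth measured after 20 h incubation at 37 °C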
* marks the source's active call; other numbers are inactive results; . = not tested or not shown. Most compounds without a hit are left out; they make up all but 6.5% or so of the library. Rule as the data show it, unless noted: active = inhibition above about 30%; inactive = the rest.

SMILES	Candida biofilm	PostGolgi ctrl	tolC growth inh	PostGolgi yeast	PTK2B oligo ant	E coli WT exp
CC(=O)c1ccc(N2CCC(c3cc(-c4ccc(Cl)cc4Cl)n[nH]3)CC2)c([N+](=O)[O-])c1	.	4	.	15	-3	-21
COc1ccc(-c2nc3ccccc3n2Cc2ccc(C)cc2)cc1	6	43*	.	31*	-0.14	3
CCOC(=O)/C(=C\c1cccnc1)C(=O)c1cc(C(C)=O)c(Nc2ccccc2)s1	-1	90*	.	111*	-2.1	0
O=P(COc1ccccc1)(c1ccccc1)c1ccccc1	.	8	.	0	-0.37	3
Cc1ccc(C(=O)C(OC(=O)CN2C(=O)c3ccccc3C2=O)c2ccccc2)cc1C (stereo not drawn)	.	6	.	-7	-0.59	-9
CCc1nc(Nc2ccc3c(c2)OCCO3)c2oc3ccccc3c2n1	-2	10	.	-4	-3.4*	-17
Cc1nn(Cc2ccc(Cl)cc2)c(C)c1NC(=O)c1noc2c1CCCCC2	1	15	84*	4	-1	10
Cc1c(CN(C)C)c2c(n1Cc1ccccc1)C(=O)c1ccccc1-2	4	-1	.	-1	-1.3	18
CC1CCCc2sc3nc(NCc4ccco4)n4ncnc4c3c21 (stereo not drawn)	1	57*	81*	-1	0.92	-11
Cc1onc(-c2c(F)cccc2Cl)c1C(=O)Nc1nc2c(s1)CCCC2	9	9	63*	-7	-3.6*	-16
Cc1c(C)[n+](=O)c(-c2cccs2)c(C)n1[O-]	7	-6	-9	4	-0.22	-9
CCc1nnc(NC(=O)c2ccc(S(=O)(=O)N(CC(C)C)CC(C)C)cc2)o1	5	-10	99*	5	-2.7	11
NS(=O)(=O)c1cccc(NC(=O)Cn2cnc3ccccc3c2=O)c1	.	3	.	13	1.5	2
COc1ccc(NC(=O)Cn2c(=O)sc3ccccc32)cc1	1	8	.	-15	0.55	3
COc1ccc(OC)c(NC2c3ccccc3C(=O)N2c2cccnc2)c1 (stereo not drawn)	3	3	-10	-2	.	-3
O=c1c2ccccc2nc(SCc2nnc(-c3ccccc3)o2)n1-c1ccc(F)cc1F	5	31*	28	0	-2.4	-27
O=C1Cc2cccc3cccc1c23	2	7	.	-2	0.2	16
Fc1ccc(C2CC(c3ccco3)=NN2c2ccccc2)cc1 (stereo not drawn)	.	11	.	5	1.8	-1
O=C(COc1ccccc1Br)c1ccc(O)cc1O	3	18	70*	-2	0.18	26
O=C(N/C=C/c1ccccc1)Nc1ccc(Cl)cc1	.	3	.	1	0.55	3
CCC(=O)Nc1sc2c(c1C(N)=O)CCC2	5	31*	-5	3	0.66	-2
O=C(CNc1ccc(C(F)(F)F)cc1[N+](=O)[O-])OCC(=O)c1ccccc1	3	14	.	4	0.71	-1
COC(=O)c1cc(OC)c(OC)cc1NC(=O)CN1CCCCC1	3	16	-7	0	-1	3
COC(=O)c1ccc(N2C(=O)CC(Sc3n[nH]c(C)n3)C2=O)cc1 (stereo not drawn)	3	12	-17	3	1.8	2
CCN(CCCNC(=O)c1[nH]c(C)c(C(C)=O)c1C)c1cccc(C)c1	7	-4	98*	-2	0.14	-4
SMILES	Candida biofilm	PostGolgi ctrl	tolC growth inh	PostGolgi yeast	PTK2B oligo ant	E coli WT exp
c1ccc(-c2ccc(C3=Nn4c(Cn5nnc6ccccc65)nnc4SC3)cc2)cc1	.	36*	.	4	-2.7	-11
O=C(c1cn(-c2ccccc2)nc1-c1cccs1)N1CCN(c2ccccn2)CC1	8	54*	19	-3	-0.73	-19
CCN(CC)CCOC(=O)C1(c2ccccc2)CCCC1	1	-6	.	4	-0.61	4
CC(c1nnnn1C(C)(C)C)N(Cc1cccnc1)Cc1ccccc1Cl (stereo not drawn)	5	32*	.	17	-2.5	9
CCc1ccc2nc3nc(C)cc(C)c3c(N)c2c1	.	14	.	3	-1.3	5
Cc1ccc(-n2ncc3c(=O)n(CC#N)cnc32)cc1	8	2	-14	-1	1.5	7
O=C(Nc1cccc(S(=O)(=O)N2CCOCC2)c1)c1c2c(nc3ccccc13)CCC2	.	.	.	.	-0.62	.
O=S(=O)(CCSc1nc2ccccc2o1)c1nc2ccccc2s1	6	61*	54	3	-3.1*	-5
CCS(=O)(=O)CCSC(=N)N	1	-2	.	5	-0.67	-4
CCCSc1nc2c(cnn2-c2ccc(C)cc2)c(=O)[nH]1	6	-2	-7	2	.	-12
COc1cc(/C=C(/C#N)c2ccc(F)cc2)ccc1OCc1ccc(C(=O)O)o1	6	7	100*	0	0.24	-9
N#CC1=C2SCC(O)(c3ccccc3)N2C(=O)CC1c1ccccc1F (stereo not drawn)	3	4	.	4	-3*	-6
COC(=O)CSc1nnc(CNc2ccc(Cl)cc2)n1Cc1ccccc1	3	46*	7	65*	0.13	6
O=C(NCc1ccc2c(c1)OCO2)c1ccc(CS(=O)(=O)c2cccc(C(F)(F)F)c2)o1	.	27	2	96*	0.19	4
Cc1nc2ccc(NC(=O)N3CCCCC3)cc2s1	.	4	-5	0	0.6	3
O=C(c1noc2c1CCCC2)N1CCCCC1	.	0	-12	4	0.49	-1
CC(C)c1ccc(C2C3=C(CC(C)(C)CC3=O)NC3=C2C(=O)c2ccccc23)cc1 (stereo not drawn)	.	27	.	-4	-3*	-7
O=C(Nc1ccccc1)C1=C(O)CC(c2ccco2)CC1=Nc1ccccc1 (stereo not drawn)	3	31*	12	69*	0.11	-1
Cc1ccc(C(=O)CC(=O)c2cc(Cl)ccc2O)cc1	9	33*	.	4	0.61	-14
CCCN1C2=C(C(=O)CCC2)C(c2ccc(F)cc2)C2=C1c1ccccc1C2=O (stereo not drawn)	5	.	.	.	.	.
COc1ccccc1Oc1ccc2c(c1)C(=O)N(c1cccc(O)c1)C2=O	10	10	3	1	-2.4	-1
CC12CC3CC(C)(C1)CC(C(=O)NC1=NCCS1)(C3)C2	6	38*	.	-2	-0.11	2
Nc1nc(SCc2ccc(Cl)cc2Cl)n[nH]1	0	15	25	-6	-0.6	20
N=c1c(-c2nc3ccccc3[nH]2)cc(C(=O)c2cccs2)nn1-c1ccc(Cl)cc1	3	.	.	.	.	.
COc1ccc(N2C(=O)CS/C2=C\[N+](=O)[O-])cc1	.	-2	.	6	-0.48	6
CC1C(=O)CCN(C(C)(C)C)C1C (stereo not drawn)	8	-1	.	-11	1.6	0
CC(=O)Nc1sc2c(c1C(c1ccc(Cl)cc1)N1CCOCC1)CCCC2 (stereo not drawn)	0	31*	.	29	-2	5
COc1cc(/C=C(\C#N)c2nc3ccccc3[nH]2)ccc1Oc1ccc([N+](=O)[O-])cn1	.	2	.	15	-3.3*	-11

Compound activity as filed in PubChem BioAssay.
